Compounds with a hit are over-represented: about 2% of the library has one in this group of screens.
dFosB act – enhances mouse delta FosB homodimer DNA binding; purified delta FosB, TAMRA-CDK5 oligo fluorescence polarization; percent of positive-control signal above neutral wells; AID 493131; activation, % at 25 µM; P13346; actives 0.99% (n = 340,000);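 active means mean activation above about 17%, with every replicate also reaching it, limit read from the data, passing the limit was not always enough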
Target sequence (P13346 whole entry, looked up): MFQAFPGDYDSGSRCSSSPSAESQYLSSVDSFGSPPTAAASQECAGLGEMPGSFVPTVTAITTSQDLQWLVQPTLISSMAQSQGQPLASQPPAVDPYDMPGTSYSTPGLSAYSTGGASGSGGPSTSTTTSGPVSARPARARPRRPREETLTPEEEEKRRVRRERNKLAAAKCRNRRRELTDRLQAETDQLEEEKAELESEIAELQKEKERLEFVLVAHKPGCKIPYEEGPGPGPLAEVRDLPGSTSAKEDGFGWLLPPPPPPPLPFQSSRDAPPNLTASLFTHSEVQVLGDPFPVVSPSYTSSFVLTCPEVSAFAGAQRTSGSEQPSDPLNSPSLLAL
CDK5 p35 inh – inhibitors of human CDK5/p35 kinase; Q00535+Q15078; Recombinant CDK5/p35, ADP-Glo luminescence, 60 min; inhibition, % at 10 µM; actives 0.01% (n = 330,000); AID 488839;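 active means highest replicate inhibition of at least 50% and at least 75% of replicates reaching 50%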;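 further: plate controls were DMSO neutral control for no effect and GW8510 at 10 µM for full effect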
SR-BI uptake up – activators of SR-BI mediated HDL lipid uptake | CHO ldlA[mSR-BI] cells, DiI-HDL uptake fluorescence, 3 h; 100 = double the neutral-control signal | activation, % at 12.5 µM | actives 0.096% (n = 320,000);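 active means mean replicate activation of at least 60% and every replicate at or above 60%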;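 further: 0% = median plate neutral-control signal and 100% = twice that signal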
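Assay system: LDL receptor-deficient CHO ldlA cells overexpressing murine SR-BI / Medium: BSA-supplemented, HEPES-buffered Ham's F12, pH 7.4 / Probe or stimulus: DiI-labelled HDL at 10 µg/mL final / Timing: compound with DiI-HDL co-incubation, 3 h at 37 °C / Technique: bottom-read cell fluorescence after medium removal, ex 550/em 595 nm / Measure: HDL uptake via cellular fluorescence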
SR-BI DiI inh – blocks mouse SR-BI lipid uptake from DiI-HDL; ldlA[mSR-BI] CHO cells, DiI-HDL uptake fluorescence, 3 h; actives 0.96% (n = 320,000); inhibition, % at 12.5 µM; AID 488896; Q61009;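 active means mean replicate inhibition of at least 70% and a set share of replicates each scoring 70 or more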;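 further: 0% = median of neutral control wells and 100% = median of positive control wells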
An asterisk follows results filed as active; i = inactive; . = not tested or not shown.

SMILES	dFosB act	CDK5 p35 inh	SR-BI uptake up	SR-BI DiI inh
CCN(CC)CCn1c2ccccc2c2cnc(N=CN(C)C)c(C#N)c21	29.4*	-1.0	-6.6	6.6
COc1ccc(C(=O)Nc2ccccc2N2CCOCC2)cc1Br	-5.7	-0.5	-79.9	79.9*
CCOc1cccc2sc(N(CCCN(C)C)C(=O)c3ccc(S(=O)(=O)N4CCc5ccccc5C4)cc3)nc12	6.8	0.5	-4.2	4.2
Cc1cc(C)n2nc(C(=O)OCC(=O)N(C)CC(=O)Nc3ccccc3Cl)nc2n1	-3.9	2.0	34.8	-34.8
CCn1c(NC(=O)c2cccc(Cn3cc(Cl)cn3)c2)nc2ccccc21	-8.3	-1.2	-92.5	92.5*
COC(=O)c1c(C)[nH]c(C(=O)C(C)OC(=O)C2CC2)c1C (stereo not drawn)	3.0	-2.0	3.0	-3.0
Cc1ccc(C(=O)N2CCN(CCNC(=O)C(=O)NCc3ccc(Cl)cc3)CC2)cc1	-2.2	0.9	-5.7	5.7
CCN(CC)CCNc1ccc(C)c2sc3ccc(O)cc3c(=O)c12	41.0*	0.8	-29.7	29.7
O=C(COc1ccccc1[N+](=O)[O-])Nc1cccc(S(=O)(=O)NC2=NCCCCC2)c1	-0.7	-1.7	-8.2	8.2
CCn1c(=O)n(CC)c2cc(N3CCCC3)c(NC(=O)c3ccc(C)cc3)cc21	-8.4	2.4	-6.1	6.1
O=C(Nc1ccsn1)c1ccc(Cl)cc1Cl	-3.0	-0.4	-6.3	6.3
NNC(=O)c1cc2c(N3CCC(Cc4ccccc4)CC3)ncnc2s1	-8.3	0.7	-79.9	79.9*
O=C(COC(=O)C1CCCCC1)Nc1cccc(Br)c1	-11.6	-1.1	63.5*	-63.5
COc1cc(/C=N/NC(N)=S)ccc1OC(=O)c1ccc(C)cc1	2.6	-0.6	-73.7	73.7*
COc1ccc(OC)c(-c2csc(NC(=O)C3CSC4(C)CCC(=O)N34)n2)c1 (stereo not drawn)	-5.9	0.6	-82.3	82.3*
O=C(NCC1CCN(Cc2ccc(F)cc2)CC1)Nc1cc(F)ccc1F	-6.4	-0.5	-2.8	2.8
Cc1ccc(CCNC(=O)C2CCN(S(=O)(=O)c3cccc4nonc34)CC2)cc1	-6.0	-0.1	-5.1	5.1
Cn1nc(-c2ccc(Cl)cc2)c2cc(C(=O)NCCCN3CCCC3)sc21	-35.5	1.9	-76.4	76.4*
CCOC(=O)[C@H]1[C@H]2COc3ccc(OC)cc3[C@@H]2N2C(=O)c3cc(OC)ccc3NC(=O)[C@@]12C	-2.0	0.1	36.2	-36.2
Cc1ccc(C(=O)NNC(=O)Cn2ccc(C(F)(F)F)n2)o1	-2.1	2.6	13.8	-13.8
CCOC(=O)/C=c1\s/c(=C\c2c(OCC)ccc3ccccc23)c(=O)n1CC(=O)NCC1CCCO1 (stereo not drawn)	-0.3	1.7	-90.8	90.8*
CN(C)c1ccc(C=c2c3cc([N+](=O)[O-])ccc3n3c2cc(-c2ccccc2)[n+]3C)cc1	14.1	7.6	-84.1	84.1*
Cc1cc(/C=N/Nc2ccc([N+](=O)[O-])cn2)c(C)n1-c1ccccc1	22.1*	0.4	-17.7	17.7
OC(CNc1ccccc1)COc1ccc(OCC(O)CNc2ccccc2)cc1 (stereo not drawn)	0.2	-0.7	-73.6	73.6*
COC(=O)C1=C(C(=O)OC)[C@@H]2Nc3ccccc3[C@@]23C[C@@H](C(=O)OC)N(C(C)=O)C3=N1	7.5	0.5	16.5	-16.5
SMILES	dFosB act	CDK5 p35 inh	SR-BI uptake up	SR-BI DiI inh
CCC(=O)N1CCN(c2ccccc2NC(=O)c2ccc(-c3cccc([N+](=O)[O-])c3)o2)CC1	-7.4	0.6	-75.7	75.7*
CCc1ccc([C@@H]2CC=C(C(=O)O)[C@H](c3ccc(C(C)(C)C)cc3)N2S(=O)(=O)c2ccc(C)cc2)cc1	-19.4	0.6	8.6	-8.6
C[C@]12C[C@H](O)[C@H]3[C@@H](CCC4=CC(=O)CC[C@@]43C)[C@@H]1CC[C@@H]2C(=O)CO	0.4	3.4	87.2*	-5.6
CCCC1CCC(c2ccc(C(=O)NN)cc2)CC1 (stereo not drawn)	-11.3	-0.8	161.0*	-160.9
COc1ccccc1C(=O)NC(CCSC)C(=O)NNC(=O)c1ccccc1O (stereo not drawn)	-7.3	-2.0	-75.7	75.7*
O=C(NNC(=O)c1ccc2ccccc2c1O)NC1CCCCC1	0.3	0.8	.	90.0*
CC(=O)c1cccc(Nc2nc(-c3ccccc3)cs2)c1	-5.5	0.0	-75.0	75.0*
Cc1ccc(C)c(S(=O)(=O)N(C)c2ccc(OC(=O)C3CCN(C(=O)Nc4ccccc4)CC3)cc2)c1	-8.4	0.6	-16.0	16.0
O=C(CCc1nc2ccccc2c(=O)[nH]1)N1CCN(S(=O)(=O)c2cccc(F)c2)CC1	-7.1	-0.5	18.4	-18.4
COc1ccc(S(=O)(=O)Nc2ccc(C(N)=O)cc2)cc1C(=O)N1CCCCCC1	-3.1	0.4	23.0	-23.0
CCCOC(=O)c1c(NC(=O)/C=C/c2cnn(C)c2C)sc(C(=O)OCC)c1C	-2.4	-0.3	-76.4	76.4*
Cn1nc(C(F)(F)F)c2cc(C(=O)Nc3ccc(F)cc3)sc21	-22.6	0.7	-75.7	75.7*
O=[N+]([O-])c1ccc(CN2C=NS(=O)(=O)c3ccccc32)cc1	-3.4	2.0	-5.7	5.7
O=C(Nc1nc(-c2cc(F)ccc2F)cs1)c1cccc(N2C(=O)CCC2=O)c1	-11.4	-1.3	-68.2	68.2
NNC(=O)c1cc2c(s1)-c1cc(Cl)ccc1SC2	-6.2	1.4	-99.5	99.5*
CCCCC(=O)Nc1nc(C)c(-c2csc(Nc3cc(Cl)ccc3OC)n2)s1	-5.6	0.5	-88.3	88.3*
CCc1cccc(C)c1NC(=O)CSc1nnc(CCCOc2ccc(Cl)cc2Cl)n1C	-22.6	0.8	-75.4	75.4*
O=C1C=CN2CCOCC2C1 (stereo not drawn)	-0.8	-1.6	7.7	-7.7
Cc1cccc(CNc2ccc(S(=O)(=O)N3CCCCC3)cc2)c1	-12.3	-5.6	-2.6	2.6
O=C(CCCCn1c(=O)c2ccccc2n(CC(=O)Nc2ccc(F)cc2)c1=O)NCc1ccco1	1.4	-0.1	13.5	-13.5
CCN1C(=O)C(=Cc2cccc(OC)c2Oc2ccc([N+](=O)[O-])cc2[N+](=O)[O-])SC1=S	-13.6	-2.4	-74.7	74.7*
COc1cc(N(C)C)ccc1C=c1c2ccccc2n2c1cc(-c1ccccc1)[n+]2C	234.5*	10.2	34.1	-34.1
O=C1CC(SC(=Nc2ccccc2)Nc2ccccc2)C(=O)N1c1cccc(Cl)c1 (stereo not drawn)	-2.7	-1.0	-78.4	78.4*
COc1cc(NC(=O)c2cccc(Cl)c2)ccc1NC(=O)c1cccs1	-7.9	-3.1	-74.8	74.8*
CCCCC(=O)Nc1nc(C)c(-c2csc(Nc3cc(OC)ccc3OC)n2)s1	7.5	0.3	-83.0	83.0*
CCOC(=O)c1c(C)[nH]c(C(=O)COC(=O)c2ccc(F)c(S(=O)(=O)N3CCOCC3)c2)c1C	9.2	-0.6	-73.6	73.6*
Cc1ccc(-c2c(C(=O)N/N=C/c3c[nH]c4ccccc34)nnn2-c2nonc2N)cc1	7.2	0.0	-84.6	84.6*
O=C(N/N=C\c1cc(Cl)ccc1O)c1ccc(S(=O)(=O)N2CCCCC2)cc1	7.9	-0.3	-134.6	134.6*
CN(C(=O)c1ccc(NC(=O)C2CCCN(C(=O)OC(C)(C)C)C2)cc1)C1CCC1 (stereo not drawn)	-7.6	-1.9	-22.6	22.6

Screens: PubChem, Broad Institute
